pEC50, pKi: −log10 of the molar value. Active and inactive are the calls of the source. Where a SMILES comes first, the peptide text is derived from it. [ ]: non-standard residue; d: D form. ξ: configuration not given here. Dmt = Cc1cc(O)cc(C)c1C[C@H](N)C(=O)O; ξTiq(1-COOH) = O=C(O)C1NCCc2ccccc21
How the values were obtained:
Mus musculus [1] = experiment: Antinociceptive activity in icv dosed C57BL/6J mouse assessed as latency to withdrawal tail after 30 mins by 55 degC warm-water tail withdrawal assay; format: functional
Procedure, shortened: (§1)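 Mouse 55 °C warm-water tail-withdrawal test with a baseline latency taken before dosing and a 15 s cut-off. Single i.c.v. injection of 5 µL into the lateral ventricle under light isoflurane. Latency measured at 10-min intervals, with dose–response values taken at peak: 20 min for peptides, 30 min for morphine. Mean % antinociception from 8 mice; ED₅₀ with 95% CI.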

Mus musculus [2] = experiment: Antinociceptive activity in icv dosed C57BL/6J mouse assessed as latency to withdrawal tail administered first dose for 8 hrs followed by second dose measured after 30 mins by 55 degC warm-water tail withdrawal assay; format: functional
Procedure, shortened: (§2)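 Acute tolerance in the mouse 55 °C warm-water tail-withdrawal test, 15 s cut-off. First i.c.v. dose at time 0 (morphine 3 nmol or test peptide 2 nmol), then a second i.c.v. dose of 0.1–100 nmol 8 h later. Latency read 30 min after the second dose for morphine and 20 min for the peptide. n = 8 mice per point; ED₅₀ with 95% CI by nonlinear regression.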

Mu-type opioid receptor = Mu-type opioid receptor (Rattus norvegicus, UniProt P33535); experiment: Displacement of [3H]DAMGO from rat cortex mu opioid receptor after 30 mins by liquid scintillation counting analysis
Sequence of Mu-type opioid receptor (P33535 whole entry): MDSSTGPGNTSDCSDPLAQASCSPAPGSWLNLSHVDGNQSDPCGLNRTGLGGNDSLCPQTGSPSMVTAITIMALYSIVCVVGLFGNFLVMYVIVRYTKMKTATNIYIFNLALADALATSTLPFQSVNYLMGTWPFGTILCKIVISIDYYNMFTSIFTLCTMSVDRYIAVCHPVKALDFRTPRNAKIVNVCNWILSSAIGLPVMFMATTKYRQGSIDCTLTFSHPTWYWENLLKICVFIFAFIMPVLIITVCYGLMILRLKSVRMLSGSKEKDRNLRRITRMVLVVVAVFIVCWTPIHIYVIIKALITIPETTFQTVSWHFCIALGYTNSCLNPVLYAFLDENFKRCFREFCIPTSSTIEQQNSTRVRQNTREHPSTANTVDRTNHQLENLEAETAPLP
Procedure, shortened: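 Rat cortex membranes prepared in 50 mM Tris pH 7.4, spun 16,500 rpm for 10 min, and incubated 30 min at 37 °C. Competition against [³H]DAMGO. Assay ended by filtration on BSA-soaked GF/B filters. Ki values are means of two experiments.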

[3] = target: Delta-type opioid receptor (Rattus norvegicus, UniProt P33533); experiment: Displacement of [3H]DPDPE from rat cortex delta opioid receptor after 2.5 hrs by liquid scintillation counting analysis
Sequence of Delta-type opioid receptor (Rattus norvegicus, UniProt P33533) (P33533 whole entry): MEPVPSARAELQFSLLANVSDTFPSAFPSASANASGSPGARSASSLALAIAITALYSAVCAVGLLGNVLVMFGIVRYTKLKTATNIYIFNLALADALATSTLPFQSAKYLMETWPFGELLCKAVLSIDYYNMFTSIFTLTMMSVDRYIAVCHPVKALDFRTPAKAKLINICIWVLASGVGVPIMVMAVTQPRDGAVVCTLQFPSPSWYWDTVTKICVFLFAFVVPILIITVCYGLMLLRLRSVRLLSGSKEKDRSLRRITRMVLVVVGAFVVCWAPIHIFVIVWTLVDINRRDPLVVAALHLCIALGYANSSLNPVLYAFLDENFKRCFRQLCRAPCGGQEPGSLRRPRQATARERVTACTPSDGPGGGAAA

[4] = target: Mu-type opioid receptor (Homo sapiens) (UniProt P35372); experiment: Agonist activity at mu opioid receptor (unknown origin) expressed in HEK293 cells assessed as change in cell morphology at 3.3 uM measured over 30 mins by label free binding assay relative to DAMGO; format: cell-based
Sequence of Mu-type opioid receptor (Homo sapiens) (P35372 whole entry): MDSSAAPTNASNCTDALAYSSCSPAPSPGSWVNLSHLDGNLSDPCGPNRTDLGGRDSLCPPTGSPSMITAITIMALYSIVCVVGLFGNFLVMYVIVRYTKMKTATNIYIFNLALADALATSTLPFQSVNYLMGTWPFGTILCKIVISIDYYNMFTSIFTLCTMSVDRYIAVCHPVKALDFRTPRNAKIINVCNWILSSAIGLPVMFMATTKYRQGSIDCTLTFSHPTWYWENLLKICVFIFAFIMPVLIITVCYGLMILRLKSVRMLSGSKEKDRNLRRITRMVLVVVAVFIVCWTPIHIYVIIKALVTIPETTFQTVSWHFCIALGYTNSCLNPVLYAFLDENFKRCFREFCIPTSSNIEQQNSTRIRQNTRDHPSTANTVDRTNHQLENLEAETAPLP
Procedure, shortened: (§3)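 Label-free biosensor (BIND) measuring cell spreading as increase in peak wavelength value. MOR in HEK293 cells, DOR in CHO cells, seeded 2 × 10⁴/well on fibronectin/collagen/albumin-coated plates and incubated overnight. Assay buffer was HBSS with 0.5–1% DMSO, equilibrated 30 min at room temperature before a baseline read. Compound added to a final 3.3 µM and read over 30 min. Response given as % of DAMGO 300 nM (MOR, n = 2) or DPDPE 10 nM (DOR, n = 4).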

[5] = target: T1, Delta-type opioid receptor (Homo sapiens, UniProt P41143); experiment: Agonist activity at delta opioid receptor (unknown origin) expressed in CHO cells assessed as change in cell morphology at 3.3 uM measured over 30 mins by label free binding assay relative to DPDPE; format: cell-based; procedure, shortened: as §3
T1 sequence (P41143 whole entry): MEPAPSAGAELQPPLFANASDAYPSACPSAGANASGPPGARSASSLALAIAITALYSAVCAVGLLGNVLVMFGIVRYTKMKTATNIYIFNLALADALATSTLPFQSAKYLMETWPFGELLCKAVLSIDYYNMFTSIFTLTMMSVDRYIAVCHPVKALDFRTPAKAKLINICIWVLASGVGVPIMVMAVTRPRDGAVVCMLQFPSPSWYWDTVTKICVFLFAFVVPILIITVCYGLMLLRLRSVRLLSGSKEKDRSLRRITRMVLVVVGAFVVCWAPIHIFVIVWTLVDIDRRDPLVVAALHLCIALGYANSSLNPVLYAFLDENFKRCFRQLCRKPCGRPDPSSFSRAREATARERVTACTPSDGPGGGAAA

[6] = target: T1, Delta-type opioid receptor; experiment: Agonist activity at delta opioid receptor (unknown origin) expressed in CHO cells assessed as inhibition of forskolin-induced cAMP production at 500 nM after 30 mins by europium cryptate/d2 dye-based FRET analysis relative to DPDPE; format: functional, cell-based
Procedure, shortened: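 DOR-expressing CHO cells, 20,000/well, exposed to test compound at 500 nM with 4 µM forskolin in PBS containing 1 mM IBMX for 30 min at room temperature. Cells then lysed with Europium cryptate and d2 acceptor reagents for 1 h, and cAMP read by FRET. Expressed as % of the 500 nM DPDPE response, n = 4.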

[7] = target: T1, Delta-type opioid receptor; experiment: Agonist activity at delta opioid receptor (unknown origin) expressed in CHO cells assessed as change in cell morphology measured over 30 mins by label free binding assay; format: cell-based
Procedure, shortened: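 DOR-expressing CHO cells on coated plates in a label-free BIND biosensor, with the increase in peak wavelength value read over 30 min after compound addition. HBSS buffer with 0.5–1% DMSO, baseline read first. Points are means of two separate assays.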

[8] = Half life in rat brain homogenate at 10 uM; format: ADME, tissue-based
Procedure, shortened: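 Peptide at a final 10 µM in rat brain homogenate (protein 21.2 mg/mL), incubated at 37 °C. Aliquots quenched in acetonitrile with internal standard in triplicate, centrifuged, and analysed by LC-MS/MS in MRM mode. Half-life from pseudo-first-order loss of the analyte/internal-standard ratio; mean of at least three experiments ± SEM.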

Mus musculus [9] = experiment: Antinociceptive activity in icv dosed C57BL/6J mouse assessed as latency to withdrawal tail after 20 mins by 55 degC warm-water tail withdrawal assay; format: functional; procedure, shortened: as §1
Mus musculus [10] = experiment: Antinociceptive activity in C57BL/6J mouse assessed as latency to withdrawal tail at 100 nmol, icv measured up to 80 mins by 55 degC warm-water tail withdrawal assay; format: functional, organism-based; procedure, shortened: as §1
Mus musculus [11] = experiment: Antinociceptive activity in mu opioid receptor knock out mouse assessed as latency to withdrawal tail at 30 nmol, icv after 30 mins by 55 degC warm-water tail withdrawal assay; format: functional, organism-based
Procedure, shortened: (§4)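 Tail-withdrawal test at 55 °C, read 30 min after i.c.v. dosing (100 or 30 nmol), in MOR KO or KOR KO mice. Wild-type C57BL/6J mice were instead pretreated with naltrindole 20 mg/kg, route given as i.p. in the methods and s.c. in the legend, 20 min before dosing. n = 8 mice; one-way ANOVA with Tukey's test.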

Mus musculus [12] = experiment: Antinociceptive activity in kappa opioid receptor knock out mouse assessed as latency to withdrawal tail at 30 nmol, icv after 30 mins by 55 degC warm-water tail withdrawal assay; format: functional, organism-based; procedure, shortened: as §4
Mus musculus [13] = experiment: Antinociceptive activity in wild type C57BL/6J mouse assessed as latency to withdrawal tail at 30 nmol, icv treated with delta opioid receptor anatgonist naltrindole for 20 mins prior to compound addition measured after 30 mins by 55 degC warm-water tail withdrawal assay; format: functional, organism-based; procedure, shortened: as §4
Mus musculus [14] = experiment: Inhibition of delta opioid receptor agonist SNC-80-induced antinociceptive activity in C57BL/6J mouse assessed as latency to withdrawal tail at 30 nmol, icv administered 90 mins prior to SNC-80 treatment measured after 40 mins by 55 degC warm-water tail withdrawal assay; format: functional, organism-based
Procedure, shortened: (§5)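 C57BL/6J mice given 30 nmol i.c.v. 90 min before morphine 10 mg/kg i.p., U50,488 10 mg/kg i.p., or SNC-80 100 nmol i.c.v. Tail-withdrawal at 55 °C measured 40 min after the agonist. n = 8 mice; Student's t-test.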

Mus musculus [15] = experiment: Inhibition of mu opioid receptor agonist morphine-induced antinociceptive activity in C57BL/6J mouse assessed as latency to withdrawal tail at 30 nmol, icv administered 90 mins prior to morphine treatment measured after 40 mins by 55 degC warm-water tail withdrawal assay; format: functional, organism-based; procedure, shortened: as §5
Mus musculus [16] = experiment: Inhibition of kappa opioid receptor agonist U50,488-induced antinociceptive activity in C57BL/6J mouse assessed as latency to withdrawal tail at 30 nmol, icv administered 90 mins prior to U50,488 treatment measured after 40 mins by 55 degC warm-water tail withdrawal assay; format: functional, organism-based; procedure, shortened: as §5
Mus musculus [17] = experiment: Toxicity in C57BL/6J mouse assessed as impairment of locomotor co-ordination at 100 nmol, icv administered 15 mins prior to assessment in accelerated speed trials measured over 60 mins by rotorod test; format: organism-based; conditions: in vivo, icv_or_intrathecal, 1 h
Procedure, shortened: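 Rotorod test after seven habituation trials, the last used as baseline. Mice given vehicle (50% DMSO) or 100 nmol i.c.v. Latency to fall recorded over 60 min and expressed as % change from baseline per 10 min. 8–18 mice; two-way ANOVA.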

Mus musculus [18] = experiment: Antinociceptive activity in icv dosed C57BL/6J mouse assessed as latency to withdrawal tail administered first dose for 8 hrs followed by second dose measured after 20 mins by 55 degC warm-water tail withdrawal assay; format: functional; procedure, shortened: as §2
Mus musculus [19] = experiment: Antinociceptive activity in mu opioid receptor knock out mouse assessed as latency to withdrawal tail at 100 nmol, icv after 30 mins by 55 degC warm-water tail withdrawal assay; format: functional, organism-based; procedure, shortened: as §4
Mus musculus [20] = experiment: Antinociceptive activity in kappa opioid receptor knock out mouse assessed as latency to withdrawal tail at 100 nmol, icv after 30 mins by 55 degC warm-water tail withdrawal assay; format: functional, organism-based; procedure, shortened: as §4
Mus musculus [21] = experiment: Antinociceptive activity in wild type C57BL/6J mouse assessed as latency to withdrawal tail at 100 nmol, icv treated with delta opioid receptor anatgonist naltrindole for 20 mins prior to compound treatment measured after 30 mins by 55 degC warm-water tail withdrawal assay; format: functional, organism-based; procedure, shortened: as §4

CN1CC[C@]23c4c5ccc(O)c4O[C@H]2[C@@H](O)C=C[C@H]3[C@H]1C5 [MORPHINE]
Activity (Mus musculus [1]): Dose-dependent effect
ED50 (Mus musculus [1]): 2.35 nmol
ED50 (Mus musculus [2]): 22.5 nmol

Cc1cc(O)cc(C)c1C[C@H](N)C(=O)N1CCc2ccccc2C1C(=O)N[C@@H](Cc1ccccc1)[C@@H](O)C(=O)N[C@@H](Cc1ccccc1)C(N)=O (stereo partly drawn)
pKi (Mu-type opioid receptor): 8.10
pKi [3]: 9.15
Activity [4]: 42%
Activity [5]: 30%
inhibition [6]: 66%
pEC50 [7]: 7.64
half-life at 10 µM [8]: > 120 min
Activity (Mus musculus [9]): Dose-dependent effect
ED50 (Mus musculus [9]): 1.98 nmol
Activity (Mus musculus [10]): Active
Activity (Mus musculus [11]): inactive
Activity (Mus musculus [12]): inactive
Activity (Mus musculus [13]): inactive
inhibition (Mus musculus [14]): Active
inhibition (Mus musculus [15]): inactive
inhibition (Mus musculus [16]): inactive
Activity (Mus musculus [17]): Non-toxic
ED50 (Mus musculus [18]): 0.86 nmol

Cc1cc(O)cc(C)c1C[C@H](N)C(=O)N1CCc2ccccc2C1C(=O)N[C@@H](Cc1ccccc1)C(=O)N[C@@H](Cc1ccccc1)C(N)=O (stereo partly drawn) (H-[Dmt][ξTiq(1-COOH)]FF-NH2)
pKi (Mu-type opioid receptor): 8.30
pKi [3]: 8.70
Activity [4]: 61%
Activity [5]: 46%
inhibition [6]: 73%
half-life at 10 µM [8]: 6.11 min
Activity (Mus musculus [9]): Dose-dependent effect
ED50 (Mus musculus [9]): 21.7 nmol
Activity (Mus musculus [19]): inactive
Activity (Mus musculus [20]): inactive
Activity (Mus musculus [21]): inactive
Activity (Mus musculus [17]): Toxic
